Data published in ChEMBL document CHEMBL4811266 (Bioorg Med Chem Lett, 2021).
Numbered stars: 1 amine (or outer) side, 2 acyl side, 3 side chain; on linkers, the order of the positions; unused ones are H or OH. Square brackets hold non-standard residues; d marks the D form. Peptide text beside a SMILES is read from it. X1 = O=C([C@@H]1Cc2cc(O)ccc2CN1[*:1])[*:2]; Tic(7-OH) = O=C(O)[C@@H]1Cc2ccc(O)cc2CN1

Tests used:
[1] = molecular target: T1, Type-1 angiotensin II receptor (Homo sapiens, UniProt P30556); assay: Displacement of [125-I]-[Sar1, Ile8] from recombinant human AT1R transfected in human HEK293 cells incubated for 2 hrs by liquid scintillation counter analysis; assay type: cell-based
T1 sequence (P30556 whole entry): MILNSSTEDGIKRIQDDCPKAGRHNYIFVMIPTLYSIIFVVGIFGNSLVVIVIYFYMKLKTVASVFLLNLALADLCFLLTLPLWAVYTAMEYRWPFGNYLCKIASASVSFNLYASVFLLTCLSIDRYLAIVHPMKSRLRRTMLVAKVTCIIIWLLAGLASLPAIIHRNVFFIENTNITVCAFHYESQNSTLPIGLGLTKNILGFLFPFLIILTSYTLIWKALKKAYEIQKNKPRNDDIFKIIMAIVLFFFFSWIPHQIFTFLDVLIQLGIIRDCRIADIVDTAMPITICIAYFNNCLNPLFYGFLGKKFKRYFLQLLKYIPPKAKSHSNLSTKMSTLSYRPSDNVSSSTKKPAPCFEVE

[2] = molecular target: T2, Type-2 angiotensin II receptor (Homo sapiens, UniProt P50052); assay: Displacement of [125-I]-[Sar1, Ile8] from recombinant human AT2R transfected in human HEK293 cells incubated for 2 hrs by liquid scintillation counter analysis; assay type: cell-based
T2 sequence (P50052 whole entry): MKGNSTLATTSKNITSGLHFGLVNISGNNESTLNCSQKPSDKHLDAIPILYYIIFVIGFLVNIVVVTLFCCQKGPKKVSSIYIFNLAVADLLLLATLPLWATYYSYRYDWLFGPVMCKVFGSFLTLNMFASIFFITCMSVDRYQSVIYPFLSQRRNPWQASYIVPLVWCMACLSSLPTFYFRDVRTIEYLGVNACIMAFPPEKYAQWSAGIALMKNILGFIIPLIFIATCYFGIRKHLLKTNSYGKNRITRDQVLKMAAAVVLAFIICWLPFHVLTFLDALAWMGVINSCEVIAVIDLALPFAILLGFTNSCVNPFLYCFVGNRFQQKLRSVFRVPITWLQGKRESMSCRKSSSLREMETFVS

[3] = Stability of compound in human plasma assessed as parent compound remaining incubated for 24 hrs by LC-MS/MS analysis; assay type: ADME, cell-free; conditions: read-out: Stabilty
Procedure, shortened: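 Peptides were incubated in human plasma and sampled at different time intervals up to 24 h. Remaining concentration was monitored by LC-MS using selected abundant transitions and expressed relative to the initial concentration.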

[4] = species on record: Homo sapiens; assay: Selectivity index, ratio of IC50 for displacement of [125-I]-[Sar1, Ile8] from recombinant human AT1R transfected in human HEK293 cells to IC50 for displacement of [125-I]-[Sar1, Ile8] from recombinant human AT2R transfected in human HEK293 cells

Molecule | IC50 [1] [nM] | IC50 [2] [nM] | remaining at 24 h [3] [%] | Ratio IC50 [4]
CC[C@H](C)[C@H](NC(=O)[C@H](Cc1ccc(O)cc1)NC(=O)[C@@H](NC(=O)[C@@H](N)CCCNC(=N)N)C(C)C)C(=O)N[C@H]1Cc2c([nH]c3ccccc23)CN(CC(=O)N[C@@H](Cc2ccccc2)C(=O)O)C1=O | > 10000 | 107 | 70 | > 94
CC[C@H](C)[C@H](NC(=O)[C@H](Cc1ccc(O)cc1)NC(=O)[C@@H](NC(=O)[C@H](CCCNC(=N)N)NC(=O)[C@@H](N)CC(=O)O)C(C)C)C(=O)N[C@H]1Cc2c([nH]c3ccccc23)CN(CC(=O)N[C@@H](Cc2ccccc2)C(=O)O)C1=O | > 10000 | 45.7 | > 50 | > 219
CC[C@H](C)[C@H](NC(=O)[C@H](Cc1ccc(O)cc1)NC(=O)[C@@H](NC(=O)[C@@H](N)CCCNC(=N)N)C(C)C)C(=O)N1Cc2ccc(O)cc2C[C@H]1C(=O)N1CCC[C@H]1C(=O)N[C@@H](Cc1ccccc1)C(=O)O (H-RVYI[X1]PF-OH) | 2010 | 315 | > 50 | 6.4
H-DRVYIYPF-OH | 72600 | – | > 50 | 18000
CC[C@H](C)[C@H](NC(=O)[C@H](Cc1ccc(O)cc1)NC(=O)[C@@H](NC(=O)[C@H](CCCNC(=N)N)NC(=O)[C@@H](N)CC(=O)O)C(C)C)C(=O)N1Cc2ccc(O)cc2C[C@H]1C(=O)N1CCC[C@H]1C(=O)N[C@@H](Cc1ccccc1)C(=O)O (H-DRVYI[X1]PF-OH) | 174 | 59.3 | > 50 | 2.9
CC[C@H](C)[C@H](NC(=O)[C@H](Cc1ccc(O)cc1)NC(=O)[C@@H](NC(=O)[C@H](CCCNC(=N)N)NC(=O)[C@@H](N)CC(=O)O)C(C)C)C(=O)N1Cc2cc(O)ccc2C[C@H]1C(=O)N1CCC[C@H]1C(=O)N[C@@H](Cc1ccccc1)C(=O)O (H-DRVYI[Tic(7-OH)]PF-OH) | > 10000 | 89.2 | > 90 | > 112
CC[C@H](C)[C@H](NC(=O)[C@H](Cc1ccc(O)cc1)NC(=O)[C@@H](NC(=O)[C@@H](N)CCCNC(=N)N)C(C)C)C(=O)N1Cc2cc(O)ccc2C[C@H]1C(=O)N1CCC[C@H]1C(=O)N[C@@H](Cc1ccccc1)C(=O)O (H-RVYI[Tic(7-OH)]PF-OH) | 134 | 119 | > 70 | 1.1
